RGS4 inh: RGS4 inhibitors, primary screen, cell-based, HEK293 M3R inducible RGS4, calcium flux. 0.45% of 310,000 active. B-score at 10 µM. AID 463165, 2010. Fluo-4 calcium flux; active compounds read high; triggered by carbachol at its EC20. Regulator of G-protein signaling 4 (Homo sapiens), P49798;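 active = B-score, a plate-corrected calcium signal, over three deviations above library mean, with baseline fluorescence within five deviations of library mean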;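 note: RGS4 expression induced by doxycycline in cells with stable M3 receptor; B-score is computed from the integrated fluorescence ratio over baseline after carbachol; higher B-score means a larger calcium signal and so more RGS4 inhibition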
Target sequence (P49798 whole entry, looked up): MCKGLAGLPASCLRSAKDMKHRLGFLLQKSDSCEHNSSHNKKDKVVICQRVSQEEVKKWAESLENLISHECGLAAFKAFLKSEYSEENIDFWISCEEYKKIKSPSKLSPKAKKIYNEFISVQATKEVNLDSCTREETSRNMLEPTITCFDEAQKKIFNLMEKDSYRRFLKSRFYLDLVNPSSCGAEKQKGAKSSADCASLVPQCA
MrgX1 ag: agonists of human MrgX1 receptor, primary screen, HEK293 cells, Fluo-4 calcium flux. Fluo-4 calcium fluorescence, agonist mode; active compounds read high. 0.44% of 310,000 active. Mas-related G-protein coupled receptor member X1 (Homo sapiens), Q96LB2. B-score at 10 µM;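 active = calcium response B-score plate-corrected fluorescence ratio at least 3 library SD, with starting fluorescence B-score inside 5 SD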
Target sequence (Q96LB2 whole entry, looked up): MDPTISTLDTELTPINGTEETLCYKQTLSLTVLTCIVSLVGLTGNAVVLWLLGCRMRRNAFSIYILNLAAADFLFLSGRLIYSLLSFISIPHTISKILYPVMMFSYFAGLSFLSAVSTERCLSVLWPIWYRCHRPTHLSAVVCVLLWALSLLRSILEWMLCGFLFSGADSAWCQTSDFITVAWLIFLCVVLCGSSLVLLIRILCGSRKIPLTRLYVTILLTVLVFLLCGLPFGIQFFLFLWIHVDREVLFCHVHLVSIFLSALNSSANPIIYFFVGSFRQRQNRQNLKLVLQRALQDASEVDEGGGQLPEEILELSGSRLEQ
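Material: MrgX1-expressing HEK293 cells / Dosing: compound as first of three additions / Incubation: overnight seeding, then 1 h dark dye loading / Signal: Fluo-4 NW calcium fluorescence / Evaluation: B-scored fluorescence response ratio / Benchmarks: positive and negative control wells on each plate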
MrgX1 antag: antagonists of human MrgX1 receptor, primary screen, HEK293 cells, Fluo-4 calcium flux | Mas-related G-protein coupled receptor member X1 (Homo sapiens), Q96LB2 | BAM8-22 antagonism; active compounds read low | B-score at 10 µM | 1.3% of 310,000 active;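 active = calcium-response B-score plate-corrected more than 3 library SD below zero, starting fluorescence within 5 deviations, no agonist response on first addition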;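 note: peak minus trough fluorescence over baseline after final BAM8-22 challenge near maximal dose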
MrgX1 PAM: positive allosteric modulators of MrgX1, primary screen, HEK293 cells, Fluo-4 calcium flux. FDSS; active compounds read high. B-score at 10 µM. 0.63% of 310,000 active;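 active = plate-corrected calcium response at least 3 library SD above typical, normal starting fluorescence, not activating the receptor alone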;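 note: compound read alongside a low EC10 to EC30 dose of BAM8-22 agonist; peak minus trough fluorescence over baseline measured at the second addition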
RGS4 act: RGS4 potentiators or activators, primary screen, cell-based, HEK293 M3R inducible RGS4, calcium flux. 0.92% of 310,000 active. AID 463111, 2010. B-score at 10 µM. carbachol calcium flux Fluo4; active compounds read low;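 active = B-score of the integrated calcium signal more than 4 SD below the library mean, with starting fluorescence not abnormally high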;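 note: negative B-score means reduced calcium response which marks RGS4 activation or potentiation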
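System – HEK293 FlpIn-TREx cells, stable M3R, doxycycline-inducible RGS4 · Reagent – ECmax carbachol challenge · Times – compound preincubation 20 min at room temperature before agonist · Technique – Fluo4 fluorescence kinetic imaging of calcium · Measure – B score of integrated Fluo4 ratio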
MrgX1 PAM conf: MrgX1 positive allosteric modulators, duplicate retest, confirmation, HEK293 cells, Fluo-4 calcium flux. 13% of 1,200 active. shares compounds with MrgX1 PAM. Fluo-4 calcium fluorescence, FDSS. activation (ratio percentage), % at 10 µM;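 active = ratio at least 3 SD above the weak peptide control, stable starting fluorescence, no direct agonism earlier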;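 note: compound followed by low BAM8-22 agonist challenge near EC20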
MrgX1 antag conf: MrgX1 receptor antagonists, duplicate retest, confirmation, HEK293 cells, Fluo-4 calcium flux; BAM8-22 calcium flux; active compounds read low; shares compounds with MrgX1 antag; remaining BAM8-22 calcium response % of control (active compounds read low), % at 10 µM; AID 602420, 2012; 19% of 2,300 active;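 active = remaining agonist calcium response no higher than 100% minus 3 SD of agonist-only control wells, with starting fluorescence near control levels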;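 note: agonist BAM8-22 given at a near maximal EC90 to ECmax level; peak minus minimum fluorescence divided by baseline after agonist addition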
HEK293 Ca flux: nonspecific calcium signal in parental HEK293, confirmation, counter-screen for MrgX1 antagonist project, parental HEK293 cells, Fluo-4 calcium flux; shares compounds with MrgX1 antag; Fluo-4 calcium fluorescence, FDSS; fluorescence ratio F(max-min)/F0 at 10 µM; 2% of 4,000 active;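 active = duplicate-averaged calcium fluorescence ratio at least three times the standard deviation of buffer wells, a nonspecific response in parental cells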
HEK293 Ca counter: calcium response in parental HEK293 cells, primary screen, counter-screen for MrgX1 allosteric activator project, cell-based, Fluo-4 calcium flux, duplicate; shares compounds with MrgX1 antag; Fluo-4 fluorescence ratio; active compounds read high; fluorescence ratio F(max-min)/F0 at 10 µM; 0.4% of 4,000 active; AID 624114, 2012;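 active = calcium fluorescence ratio, averaged over duplicates, at least 3 SD of the buffer-well ratio, meaning a nonspecific response in receptor-free cells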;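 note: untransfected parental HEK293 lacking MrgX1 used as counterscreen for MrgX1 allosteric activators; fluorescence change taken during the second addition on a kinetic imager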
HEK293 Ca cntr2: calcium response in parental HEK293 cells, primary screen, counter-screen for MrgX1 agonist project, cell-based, Fluo-4 calcium flux, duplicate, agonist mode; Fluo-4 calcium fluorescence (FDSS); active compounds read high; AID 624115, 2012; fluorescence ratio F(max-min)/F0 at 10 µM; shares compounds with MrgX1 antag; 8.7% of 4,000 active;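 active = calcium fluorescence ratio at least three times the spread of buffer wells, meaning a non-specific response in parental cells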
* = called active by the depositor; i = inactive; . = no result given. Sampled rows, rich in hits. Any-hit rate of the full collection: about 3.5%.

SMILES	RGS4 inh	MrgX1 ag	MrgX1 antag	MrgX1 PAM	RGS4 act	MrgX1 PAM conf	HEK293 Ca flux	HEK293 Ca counter	HEK293 Ca cntr2	others
COc1ccc(C(=O)NCC(=O)OCC(=O)c2ccc3c(c2)NC(=O)CO3)cc1	i	i	i	7.6*	i	i	i	48*	i
CCOC(=O)c1cc(=O)c2ccc(OCC(=O)Nc3ccc(F)cc3)cc2o1	i	i	i	i	i	.	.	.	.
CSc1oc(-c2cccs2)nc1S(=O)(=O)c1ccccc1	i	i	i	i	i	.	.	.	.
CCOC(=O)C1=C(COC(=O)/C=C/c2ccccc2)NC(=O)NC1C (centres undefined)	i	i	i	i	i	.	.	.	.
COc1ccc(C(O)c2nccc3cc(OC)c(OC)cc23)cc1OC (centres undefined)	i	i	i	9.5*	i	i	i	i	i
O=C(O)CSc1ncnc2scc(-c3ccc(Br)cc3)c12	i	i	i	10*	i	i	i	i	i
CCOC(=O)c1c(-c2ccc(OC)cc2)csc1NC(=O)C1CCCO1 (centres undefined)	i	i	i	24*	i	i	i	i	i
O=C(O)C1C2CCC(O2)C1C(=O)Nc1ccc(F)c(Cl)c1 (centres undefined)	i	i	i	i	i	.	.	.	.
c1ccc(Oc2cc(-c3ccccc3)nc(-c3ccccc3)n2)cc1	i	i	i	i	i	.	.	.	.
COc1cccc(NC(=S)NCCc2ccccn2)c1	i	i	i	i	i	.	.	.	.
CCOC(=O)C1=C(C)NC(=O)CC1c1cc(OC)c(OC)cc1Br (centres undefined)	i	i	i	15*	i	i	i	i	i
CC1(C)CC[C@]2(C(=O)O)CC[C@]3(C)C(=CC[C@@H]4[C@@]5(C)CC[C@H](O)C(C)(C)[C@@H]5CC[C@]43C)[C@@H]2C1	.	i	i	i	.	.	.	.	.
CCc1ccc(S(=O)(=O)NC(=S)NC2CCCCC2)cc1	i	i	i	16*	i	i	i	i	i
Nc1ccc(C23CC4CC(CC(CO)(C4)C2)C3)cc1	i	i	i	i	i	.	.	.	.
Cn1ncc(Br)c1C(=O)NC12CC3CC(CC(C3)C1)C2	i	i	i	8.6*	i	i	i	i	i
CCOC(=O)/C(C(=Nc1ccccc1)Nc1ccccc1)=C(\C)O	i	i	i	7.7*	i	i	i	i	i
CCC(=O)OC1(C)C(=O)C=C2C=C(CCCCNC(=O)OC(C)(C)C)OC=C2C1=O (centres undefined)	i	i	i	i	i	.	.	.	.

High-throughput results: PubChem BioAssay, Johns Hopkins Ion Channel Center
